Compound activity (PubChem BioAssay)
Shown is part of a subset that was picked to be rich in hits.
FLuc inhib CS = inhibits firefly luciferase, flagging false hits in luciferase inhibition screens; ATPLite firefly luciferase biochemical luminescence, 10 min; inhibition, % at 10 µM; hit rate 1.5% among 200,000;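 active = inhibition above about 50% when tested at 10 µM, limit read from the data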
ABCG2 inh = blocks JC-1 efflux by human ABCG2 transporter. IgMXP3 cells, flow cytometry. inhibition, % at 6.6 µM. Q9UNQ0. AID 1325. hit rate 0.1% among 190,000;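 active = inhibition above 80%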;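 also: 0% = DMSO and 100% = nicardipine control wells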
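Read-out basis: Efflux inhibition in percent versus controls | Test system: ABCG2 IgMXP3 and barcoded ABCB1 CCRF-Adr cell mix | Quantity: 3 million cells/mL in well | Schedule: 10 min at 25 °C | Control set: Nicardipine as high control, DMSO as low control | Reagent: JC-1 as fluorescent efflux pump substrate | Signal: Flow cytometry of retained JC-1 fluorescence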
Diaph act CS = activates diaphorase or chemically reduces, flagging diaphorase assay artifacts; Diaphorase/resazurin coupled assay, resorufin fluorescence, 16 min; active compounds read high; 1 = vehicle wells, 0 = NADH-free wells; activation factor at 20 µM; hit rate 0.005% among 190,000;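 active = diaphorase activity raised at least twofold by the compound at 20 µM; inactive = activation factor below 2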
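Material: bacterial diaphorase enzyme (C. kluyveri); amount: enzyme 0.07 U/mL final; reagent: NADH substrate 0.114 mM plus resazurin dye 0.1 mM, final; doses: single compound dose of 20 µM, 1% DMSO final; timing: 16 min enzyme reaction, ambient temperature; measured by: fluorescence of resorufin, 544 nm excitation, 590 nm emission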
ABCB1 inh = blocks JC-1 efflux by human ABCB1 transporter | CCRF-Adr cells, flow cytometry | inhibition, % at 6.6 µM | hit rate 0.067% among 190,000 | AID 1326; in the data active = inhibition above about 40%;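 also: 0% = vehicle and 100% = reference inhibitor; higher value means more JC-1 retained so stronger ABCB1 efflux block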
FLuc act counter = firefly luciferase counter-screen for stimulation assays; ATPlite luciferase biochemical, luminescence, 10 min; 0 = ATP-free wells, 1 = DMSO control; activation factor at 10 µM; 200,000 tested, under 10 active; AID 1027;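 active = luciferase activation factor, scaled between plate controls, of at least 2 with compound at 10 µM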
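System: cell-free luciferase reagent; medium: PBS as buffer for the ATP substrate; doses: test compounds dosed from 2 mM stocks in 100% DMSO; incubation: 10 min, room temperature; measured by: luminescence from luciferase reaction; read-out: luciferase activation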
ABCB6 inh MLPCN = human ABCB6 transporter inhibition | Q9NP58 | K562-ABCB6 porphyrin accumulation, flow cytometry, 1 h; active compounds read low | fluorescence ratio to DMSO, % at 10 µM | hit rate 0.19% among 360,000 | AID 602162;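 active = fluorescence ratio to DMSO below 75%, the collection mean minus 3 SD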;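 also: signal is porphyrin accumulated inside mitochondria; 100% equals median channel fluorescence of DMSO control wells; lower ratio means ABCB6 inhibition with less porphyrin fluorescence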
Target sequence (Q9NP58 whole entry, looked up): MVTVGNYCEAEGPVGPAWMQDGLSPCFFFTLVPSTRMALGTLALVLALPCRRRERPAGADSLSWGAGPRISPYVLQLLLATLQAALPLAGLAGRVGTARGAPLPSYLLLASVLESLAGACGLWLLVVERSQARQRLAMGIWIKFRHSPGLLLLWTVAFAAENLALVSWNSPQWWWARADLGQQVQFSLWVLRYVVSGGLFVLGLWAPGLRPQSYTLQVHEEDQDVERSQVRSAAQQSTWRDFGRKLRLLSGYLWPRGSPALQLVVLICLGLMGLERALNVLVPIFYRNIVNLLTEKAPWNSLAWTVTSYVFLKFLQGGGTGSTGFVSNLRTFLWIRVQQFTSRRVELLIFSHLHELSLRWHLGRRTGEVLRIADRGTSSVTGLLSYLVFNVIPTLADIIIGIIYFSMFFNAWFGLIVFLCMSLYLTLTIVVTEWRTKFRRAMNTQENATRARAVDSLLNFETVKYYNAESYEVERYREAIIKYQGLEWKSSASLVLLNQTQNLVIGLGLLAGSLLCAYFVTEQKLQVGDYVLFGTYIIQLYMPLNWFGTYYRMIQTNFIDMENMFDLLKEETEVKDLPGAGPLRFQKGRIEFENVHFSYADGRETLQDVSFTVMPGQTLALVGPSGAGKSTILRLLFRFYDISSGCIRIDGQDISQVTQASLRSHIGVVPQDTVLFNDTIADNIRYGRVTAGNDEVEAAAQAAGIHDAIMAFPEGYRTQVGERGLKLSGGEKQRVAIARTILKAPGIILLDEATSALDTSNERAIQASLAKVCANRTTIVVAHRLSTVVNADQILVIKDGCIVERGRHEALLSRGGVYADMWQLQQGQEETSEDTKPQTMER
An asterisk follows results filed as active; · = no result given.

SMILES | FLuc inhib CS | ABCG2 inh | Diaph act CS | ABCB1 inh | FLuc act counter | ABCB6 inh MLPCN
Cc1ccc(-n2nc3ccc(N)cc3n2)cc1 | 76* | 1 | 0.7 | 0 | 0.2 | 92
CC1(C(=O)Nc2cccc(C(F)(F)F)c2)Cc2c(-c3cccc(C(F)(F)F)c3)ccnc2O1 (centres undefined) | · | · | · | · | · | 97
COC(=O)c1ccccc1NC(=O)CNc1ccc(F)c(S(=O)(=O)N2CCOCC2)c1 | · | · | · | · | · | 86
Cc1nc2ccccn2c1C(=O)/C=C/c1cccc([N+](=O)[O-])c1 | -8 | 0 | 0.9 | 0 | 1.1 | 98
O=C(COc1cc(Cl)ccc1Cl)Nc1nnc(C2CC2)s1 | · | · | · | · | · | 108
O=C(Nc1ccccc1C(=O)N/N=C/c1ccco1)c1ccc(Cl)cc1 | 85* | 4 | 1 | 0 | 0.1 | 101
CC(C)COc1ccc(/C=C2/Sc3ccccc3C2=O)cc1 | 57* | -1 | 0.9 | 0 | 0.4 | 116
CCOC(=O)CN1C(=O)Nc2ccc(Br)cc2C1c1ccccc1 (centres undefined) | -4 | 4 | 0.9 | 1 | 1 | 92
NC(=O)c1ccsc1NC(=O)COC(=O)c1cc(Cl)ccc1O | · | · | · | · | · | 95
Cc1ccc2nc(-c3sc4nc(C)cc(C)c4c3N)[nH]c2c1 | 64* | 4 | 1 | -1 | 0.4 | 104
COC(=O)N(C)C[C@@H]1OCc2ccccc2-c2c(n(C)c3ccccc23)C(=O)N([C@H](C)CO)C[C@@H]1C | · | · | · | · | · | 97
COc1ccc(OC)c(C(=O)NC(CC(N)=O)c2ccc(N3CCN(c4ccc(F)cc4)CC3)c([N+](=O)[O-])c2)c1 (centres undefined) | · | · | · | · | · | 93
Cc1cccc(N/C=C/C(=O)c2cccs2)c1C | 92* | 27 | 0.9 | 0 | 0.1 | 95
NC(=O)CCC(NC(=O)c1ccc(Cl)cc1)C(=O)NCCc1ccc2c(c1)OCCO2 (centres undefined) | · | · | · | · | · | 95
CCOC(=O)N1CCN(C(=O)CSc2nc(=O)n3ccccc3n2)CC1 | · | · | · | · | · | 98
O=C(N/N=C/c1cccc([N+](=O)[O-])c1O)c1cccs1 | 67* | 23 | 0.5 | 0 | 0.3 | 102
Cc1ccc(C(=O)Nc2ncc(Cc3ccccc3)s2)o1 | 80* | 36 | 0.8 | 0 | 0.2 | 94
COCCn1c(C)cc(C2=NNC(=Nc3ccccc3F)SC2)c1C | 82* | 0 | 0.9 | 0 | 0.2 | 93
Fc1ccc(F)c(C2=NNC(=Nc3ccccc3F)SC2)c1 | 16 | -1 | 0.8 | 0 | 0.8 | 91
C[C@H](CO)N1C[C@H](C)[C@@H](CN(C)C(=O)Nc2ccc(F)cc2)Oc2ccc(NS(C)(=O)=O)cc2C1=O | · | · | · | · | · | 100
Cc1ccccc1Nc1nc(N)c2ccccc2n1 | 87* | 0 | 1 | 0 | 0.1 | 105
Cc1ccccc1C(=O)Nc1ccccc1C(=O)N/N=C\c1ccco1 | 23 | 28 | 0.9 | 1 | 0.8 | 96
CC(=O)c1ccc(N2CCN(S(=O)(=O)c3c(C(=O)N4CCCC4)c(C)n(C)c3C)CC2)cc1 | · | · | · | · | · | 98
CC(=O)OCC(=O)C1(O)CCC2C3CC(F)C4=CC(=O)CCC4(C)C3C(O)CC21C (centres undefined) | · | · | · | · | · | 94
O=C(COc1ccc2c3c(c(=O)oc2c1)CCC3)N[C@@H](Cc1ccccc1)C(=O)O | · | · | · | · | · | 101
SMILES | FLuc inhib CS | ABCG2 inh | Diaph act CS | ABCB1 inh | FLuc act counter | ABCB6 inh MLPCN
CN=c1scc(C)n1/N=C/c1ccc2c(c1)OCO2 | 58* | 1 | 0.9 | 0 | 0.4 | 97
COc1ccc(CN(C(=O)c2ccco2)c2ccc(Br)cc2)cc1OC | -8 | 1 | 0.8 | 0 | 1.1 | 96
COc1cccc(/C=N/Nc2ccc(S(=O)(=O)O)cc2)c1O | -1 | 2 | 0.9 | 0 | 1 | 104
COc1ccccc1CCC(=O)OCC(=O)Nc1c(C)nn(-c2ccccc2)c1C | · | · | · | · | · | 98
O=C(Nc1nc2ccccc2[nH]1)c1ccccc1F | 96* | 35 | 0.9 | 0 | 0 | 100
CN=c1scc(C)n1/N=C/c1ccc(O)cc1 | 54* | 1 | 0.9 | 0 | 0.5 | 100
COc1cc(C(=O)Nc2cccc(-c3cn4cccnc4n3)c2)cc(OC)c1OC | 9 | 0 | 1.1 | 0 | 0.9 | 95
Nc1[nH]c(N=NC(=O)c2ccccc2)c2ccccc12 | 61* | 6 | 0.9 | 1 | 0.4 | 96
Fc1cccc(/C=N/Nc2ccc3ccccc3n2)c1 | 71* | -1 | 0.9 | -1 | 0.3 | 98
C(=NN1CCCCCC1)c1ccccc1 | · | · | · | · | · | 105
Cc1ccc(S(=O)(=O)N2CCN(C(=O)CCc3c[nH]c4ccccc34)CC2)c(C)c1 | · | · | · | · | · | 100
COc1ccc(/C(N)=N/OC(=O)c2ccc3c(c2)OCO3)cc1OC | 62* | 1 | 0.8 | 0 | 0.4 | 101
